Results on seven compounds are retold here after article PMC9643279 (Acta Pharmaceutica Sinica. B, 2022).

Test [1] has as its target T1, PGK1 (Homo sapiens, UniProt P00558).
T1 sequence (P00558 1-417): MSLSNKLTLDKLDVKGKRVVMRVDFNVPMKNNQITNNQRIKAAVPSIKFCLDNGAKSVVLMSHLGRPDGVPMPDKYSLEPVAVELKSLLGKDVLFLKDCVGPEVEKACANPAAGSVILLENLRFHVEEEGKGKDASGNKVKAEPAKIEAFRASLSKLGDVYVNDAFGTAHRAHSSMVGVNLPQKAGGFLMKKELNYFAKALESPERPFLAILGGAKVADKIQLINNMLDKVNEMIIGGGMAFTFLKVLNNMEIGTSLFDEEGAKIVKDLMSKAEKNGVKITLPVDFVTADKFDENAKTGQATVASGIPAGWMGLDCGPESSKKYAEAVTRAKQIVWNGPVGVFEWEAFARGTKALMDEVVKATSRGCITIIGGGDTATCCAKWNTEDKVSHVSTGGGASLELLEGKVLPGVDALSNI
Put plainly: PGK1 and GAPDH coupled enzyme assay, IC50 determination. Format: biochemical. A digest of the protocol: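 His-tagged PGK1 was expressed from pET28a in E. coli BL21(DE3) pLysS (0.4 mmol/L IPTG, 3 h) and nickel-purified. PGK1 at 0.4 nmol/L was preincubated with test compound (DMSO, various concentrations) for 10 min at room temperature with shaking. OD340 was read every 15 s for 15 min at 37 °C; V0 came from the first 3 min, and inhibition was expressed as % of the DMSO V0.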

For test [2], the system named is PGK1. As to conditions: read-out: IC50 (reported); reported as a PGK1 inhibitor; cited from earlier work.
Test [3] relates to LPS-induced IL-1β, IL-6, TNFα. Conditions: cited from earlier work; for pro-inflammatory cytokine production: PKM2-targeted compounds.
The target of test [4] is T1, PGK1. Put plainly: Protein thermal shift assay. As to conditions: Figs. S1I-J. The test is classed as binding. The method in brief:
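Recombinant PGK1 at 3 μmol/L was mixed with 5× SYPRO Orange and test compound or DMSO in 20 μL of 50 mmol/L HEPES pH 7.4, 150 mmol/L NaCl, 1 mmol/L DTT. Fluorescence was followed during thermal melting in a real-time PCR instrument, and Tm was derived with the instrument's thermal-shift software.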

The target of test [5] is T1, PGK1. Put plainly: Steady-state kinetic assay in the presence of gradient compound concentrations. The test is classed as biochemical.

As to `CC(C)[C@H](CO)Nc1nc(Nc2cccc(Cl)c2)c2ncn(C(C)C)c2n1` [purvalanol A], the values for the IC50 at PGK1 [1] and in the test on PGK1 [2] were 1960 nM and 2500 nM, respectively.
`CN(C)C(=O)CCSC(SCCC(=O)O)c1cccc(/C=C/c2ccc3ccc(Cl)cc3n2)c1` (stereo not shown) [MK-571] came in with an IC50 at PGK1 [1] of 25200 nM.
Consider `Nc1cccc(S(=O)(=O)N2CCCN(S(=O)(=O)c3ccc4c(c3)OCCO4)CC2)c1` [DASA-58], for which the pro-inflammatory cytokine production entry in test [3] is reported as “only inhibit IL-1β production”.
As to `c1cc(-c2cnn3cc(-c4ccc(OCCN5CCCCC5)cc4)cnc23)ccn1` [dorsomorphin], on PGK1 [1], the IC50 came to 6720 nM.
On to `OCC1OC(O)CC(O)C1O` (stereo not shown) [Compound 2-DG], for which, in test [3] (previous studies), the “LPS-induced IL-1β” value was “blocks”; the “transcription of IL-6 and TNFα” value is “unaffected”.
Turning to `CCOC(=O)c1nc2cc(Cl)c(Cl)cc2nc1N1CCCN(C(=O)CC)CC1` [LTP-10, ethyl 6,7-dichloro-3-(4-propionyl-1,4-diazepan-1-yl)quinoxaline-2-carboxylate], the PGK1 thermal stability result at PGK1 [4] is on record as “stabilized”. On PGK1 [1], this compound registered an IC50 of 2300 nM. In addition, the inhibitory constant (Ki) on PGK1 [5] (Ki, ATP competitive, varying ATP, saturating 3-PG, competitive model) was 2590 ± 10 nM. Further, on PGK1 [5] (Km of ATP increases, Vmax unchanged), the “mode of inhibition versus ATP” value is “ATP competitive inhibitor”. Besides, the “mode of inhibition versus 3-PG” value at PGK1 [5] (Vmax decreases, Km of 3-PG unchanged) is listed as “noncompetitive inhibition”.
Take `Cn1c2cc([S+](C)[O-])sc2c2cnn(Cc3cccc(N)c3)c(=O)c21` (stereo not shown) [TEPP-46]: the pro-inflammatory cytokine production result in test [3] is given as “only inhibit IL-1β production”.
